Laboratory results from ChEMBL document CHEMBL1123899, “Nucleic acid related compounds. 51. Synthesis and biological properties of sugar-modified analogues of the nucleoside antibiotics tubercidin, toyocamycin, sangivamycin, and formycin” (1987).
Values after ≈ are worked out from the molar mass of the structure shown.

How the values were obtained:
[1] = test system: L1210; test: Minimum inhibitory concentration required to reduce incorporation of [methyl-3H]dThd into TCA-insoluble material from murine leukemia L1210 cells; assay type: functional; settings: Mus musculus
In short: (§1)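 Murine L1210 leukemia cells; MIC50 is the concentration reducing cell growth, or incorporation of [methyl-3H]dThd into TCA-insoluble material (DNA synthesis), by 50%. Average of at least three separate experiments.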

[2] = test system: L1210; test: Minimum inhibitory concentration required to reduce incorporation of [4,5-3H]leucine into TCA-insoluble material from murine leukemia L1210 cells; assay type: functional; settings: Mus musculus
In short: (§2)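 Murine L1210 leukemia cells were exposed to compound and incorporation of [4,5-3H]leucine (protein) or [5-3H]Urd (RNA) into TCA-insoluble material was measured. MIC50 is the concentration reducing incorporation by 50%. Values are averages of at least three separate experiments.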

[3] = test system: Human alphaherpesvirus 1; test: Minimum inhibitory concentration required to reduce Herpes simplex virus type 1 (HSV-1, strain KOS) induced cytopathogenicity by 50%; assay type: functional
[4] = test system: Vesicular stomatitis virus; test: Minimum inhibitory concentration required to reduce Vesicular stomatitis virus (VSV) induced cytopathogenicity by 50%; assay type: functional
[5] = test system: Human respirovirus 3; test: Minimum inhibitory concentration required to reduce parainfluenza type 3 induced cytopathogenicity by 50%; assay type: functional
[6] = test system: Vesicular stomatitis virus; test: Minimum inhibitory concentration required to reduce vesicular stomatitis virus (VSV) induced cytopathogenicity by 50%; assay type: functional
[7] = test system: Measles morbillivirus; test: Minimum inhibitory concentration required to reduce measles virus induced cytopathogenicity by 50%; assay type: functional
[8] = test system: Coxsackievirus B4; test: Minimum inhibitory concentration required to reduce Coxsackie virus type B-4-induced cytopathogenicity by 50%; assay type: functional
[9] = test system: Human alphaherpesvirus 2; test: Minimum inhibitory concentration required to reduce Herpes simplex virus type 2 (HSV-2 strain G) induced cytopathogenicity by 50%; assay type: functional
[10] = species: Oryctolagus cuniculus; test: Minimum cytotoxic concentration required to cause a microscopically detectable alteration of normal cell morphology in primary rabbit kidney cells; assay type: functional
In short: (§3)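 Cytotoxicity read microscopically as the minimum concentration producing a detectable alteration of normal cell morphology, in PRK, HeLa or Vero cell cultures. Average of two to three separate experiments.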

[11] = test system: Poliovirus 1; test: Minimum inhibitory concentration required to reduce Polio virus type 1 induced cytopathogenicity by 50%; assay type: functional; settings: Enterovirus C
[12] = test system: HeLa; test: Minimum cytotoxic concentration required to cause a microscopically detectable alteration of normal cell morphology in Hela cells; assay type: functional, Homo sapiens; in short: as §3
[13] = test system: L1210; test: Inhibition of murine leukemia L1210 cell growth; assay type: functional; settings: Mus musculus; in short: as §1
[14] = test system: L1210; test: Minimum inhibitory concentration required to reduce incorporation of [5-3H]-Urd into TCA-insoluble material from murine leukemia L1210 cells; assay type: functional; settings: Mus musculus; in short: as §2
[15] = test system: Sindbis virus; test: Minimum inhibitory concentration required to reduce sindbis virus induced cytopathogenicity by 50%; assay type: functional
[16] = test system: Mammalian orthoreovirus 1; test: Minimum inhibitory concentration required to reduce reo virus type 1 induced cytopathogenicity by 50%; assay type: functional
[17] = test system: Vero; test: Minimum cytotoxic concentration required to cause a microscopically detectable alteration of normal cell morphology in Vero cells; assay type: functional, Chlorocebus sabaeus; in short: as §3

Structure (SMILES)	MIC50 [1] [µg/mL]	MIC50 [2] [µg/mL]	MIC50 [3] [µg/mL]	MIC50 [4] [µg/mL]	MIC50 [5] [µg/mL]	MIC50 [6] [µg/mL]	MIC50 [7] [µg/mL]	MIC50 [8] [µg/mL]	MIC50 ([8]; Enterovirus B, read-out: MIC50) [µg/mL]	MIC50 [9] [µg/mL]	MTC [10] [µg/mL]	MIC50 [11] [µg/mL]	MTC [12] [µg/mL]	MIC50 [13] [µg/mL]	MIC50 [14] [µg/mL]	MIC50 [15] [µg/mL]	MIC50 [16] [µg/mL]	MTC [17] [µg/mL]
Nc1ncnc2c1ccn2[C@@H]1O[C@H](CO)[C@@H](O)[C@H]1O [TUBERCIDIN]	5.4 (≈ 20.3 µM)	0.173 (≈ 0.65 µM)	0.1 (≈ 0.376 µM)	0.01 (≈ 0.0376 µM)	0.07 (≈ 0.263 µM)	0.02 (≈ 0.0751 µM)	0.3 (≈ 1.13 µM)	0.07 (≈ 0.263 µM)	0.07 (≈ 0.263 µM)	0.1 (≈ 0.376 µM)	0.4	0.02 (≈ 0.0751 µM)	0.4	0.04 (≈ 0.15 µM)	0.29 (≈ 1.09 µM)	0.2 (≈ 0.751 µM)	0.04 (≈ 0.15 µM)	0.4
N#Cc1cn([C@@H]2O[C@H](CO)[C@@H](O)[C@H]2O)c2ncnc(N)c12 [TOYOCAMYCIN]	38 (≈ 130 µM)	0.039 (≈ 0.134 µM)	> 0.04	0.07 (≈ 0.24 µM)	> 0.04	> 0.04				> 0.04	0.04	> 0.4	0.4	0.006 (≈ 0.0206 µM)	0.071 (≈ 0.244 µM)	> 0.04	> 0.04	0.04
NC(=O)c1cn([C@@H]2O[C@H](CO)[C@@H](O)[C@H]2O)c2ncnc(N)c12 [SANGIVAMYCIN]	> 100	0.014 (≈ 0.0453 µM)	0.07 (≈ 0.226 µM)	0.04 (≈ 0.129 µM)	0.02 (≈ 0.0647 µM)	0.02 (≈ 0.0647 µM)				0.07 (≈ 0.226 µM)	1	0.07 (≈ 0.226 µM)	0.4	0.019 (≈ 0.0614 µM)		> 0.4	> 0.4	0.4
Nc1ncnc2c1ccn2[C@H]1C[C@H](O)[C@@H](CO)O1 [2'-Deoxytubercidin]	127 (≈ 507 µM)	44 (≈ 176 µM)	50 (≈ 200 µM)	150 (≈ 599 µM)	40 (≈ 160 µM)	125 (≈ 499 µM)	> 200			40 (≈ 160 µM)	>400	150 (≈ 599 µM)	>400	23 (≈ 91.9 µM)	205 (≈ 819 µM)	> 400	200 (≈ 799 µM)	>400
